Source: paper PMC4159095 (Journal of medicinal chemistry, 2013)

Tests used:
SHP2 PTP domain = assay: Fluorescence titration; format: binding; conditions: increasing compound concentrations
In short: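 Intrinsic tryptophan fluorescence of the GST-fused SHP2 PTP domain (purified), diluted in 20 mM Tris-HCl pH 7.5. Protein level is held constant while test compound is raised stepwise. Spectra are recorded on a luminescence spectrometer, and fluorescence is plotted against log compound concentration (M). The experiment was repeated twice; data are mean±S.E.M. of triplicates.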

[1] = test system: PTPN11E76K/+ mouse embryonic fibroblasts; assay: MEF cell growth; format: cell-based; conditions: Cryptotanshinone 20 μM
[2] = test system: JMML cells (PTPN11E76K/+); assay: Total cell number in GM-CSF-containing medium; format: cell-based, human
Hela cells = assay: HeLa cell growth after control or SHP2 siRNA; format: cell-based; conditions: 24 hours treatment
In short: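 HeLa cells were transfected with control or SHP2 siRNA (400 pmoles/8.0×10^5 cells). After 48 h they were exposed to test compound at graded concentrations or DMSO, and cell numbers were determined 24 h later. Treated knockdown and control cells were each normalized to their untreated counterparts. Knockdown was confirmed by anti-SHP2 immunoblot with β-actin as loading control. Triplicates; three experiments.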

[3] = test system: myeloid progenitors from PTPN11E76K/+ mice; assay: Colony-forming unit assay, GM-CSF; format: cell-based, mouse; conditions: GM-CSF 1.0 ng/mL, 7 days
In short: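 Bone marrow from PTPN11E76K/+/Mx1-Cre+ and PTPN11+/+/Mx1-Cre+ mice was plated at 5×10^4 cells/mL in 0.9% methylcellulose IMDM with 30% FBS, glutamine, β-mercaptoethanol and GM-CSF (1.0 ng/mL), with test compound at varying doses or DMSO. CFU-GM and CFU-M colonies were counted after 7 days at 37°C in 5% CO2 and normalized to colonies from DMSO-treated WT cells. Triplicates, two independent experiments.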

U937 cells = assay: Apoptosis, Annexin V staining, FACS; format: cell-based, human; conditions: 24 hours
[4] = test system: WT mouse embryonic fibroblasts; assay: MEF cell growth; format: cell-based; conditions: Cryptotanshinone 20 μM
[5] = test system: IL-3-induced activation of Erk, Akt, Jak2, and Stat5; assay: IL-3 signaling in Ba/F3 cells, immunoblotting; format: cell-based
In short: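 Ba/F3 cells were starved overnight in serum- and cytokine-free RPMI 1640, pretreated for 3 h with test compound (20 μM for the time course, graded concentrations for dose response), then stimulated with IL-3 (1.0 ng/mL) for set times or 10 min. RIPA lysates (50 μg protein) were run on 10% SDS-PAGE and immunoblotted for p-Erk, p-Akt, p-Jak2 and p-Stat5 with ECL detection. Blots were reprobed for total proteins; three repeats.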

[6] = test system: U937 human lymphoma cells (PTPN11 G60R); assay: Cell proliferation assay; format: cell-based; conditions: 48 hours
GST-SHP2 PTP = assay: Enzymatic kinetic analyses; format: biochemical; conditions: Cryptotanshinone 25 μM
[7] = test system: H661 human lung cancer cells (PTPN11 N58S); assay: Cell proliferation assay; format: cell-based; conditions: 48 hours
SHP2 = assay: Reversibility test by extensive washing of the enzyme-inhibitor complex; format: biochemical
H661 cells = assay: Cell cycle analysis; format: cell-based, human
[8] = test system: myeloid blasts from JMML patients with the PTPN11E76K/+ mutation; assay: Colony-forming unit assay, GM-CSF; format: cell-based, human; conditions: GM-CSF 1.0 ng/mL, 14 days
In short: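 Bone marrow cells or splenocytes from JMML patients carrying PTPN11E76K/+ were plated at 5×10^4 cells/mL in 0.9% methylcellulose IMDM with 30% FBS, glutamine (10^-4 M), β-mercaptoethanol (3.3×10^-5 M) and GM-CSF (1.0 ng/mL), plus test compound at varying doses or matching DMSO. After 14 days at 37°C in 5% CO2, CFU-GM and CFU-M colonies were counted and normalized to DMSO-treated cells. Three patient samples were run in triplicate.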

SHP1 = assay: In vitro phosphatase activity assay, phospho-EGFR peptide substrate; format: biochemical
[9] = target: T1, SHP2 PTP domain (GST-SHP2 PTP) (Homo sapiens, UniProt Q06124); format: biochemical; conditions: phospho-EGFR peptide substrate
T1 sequence (Q06124 247-517 limits assumed): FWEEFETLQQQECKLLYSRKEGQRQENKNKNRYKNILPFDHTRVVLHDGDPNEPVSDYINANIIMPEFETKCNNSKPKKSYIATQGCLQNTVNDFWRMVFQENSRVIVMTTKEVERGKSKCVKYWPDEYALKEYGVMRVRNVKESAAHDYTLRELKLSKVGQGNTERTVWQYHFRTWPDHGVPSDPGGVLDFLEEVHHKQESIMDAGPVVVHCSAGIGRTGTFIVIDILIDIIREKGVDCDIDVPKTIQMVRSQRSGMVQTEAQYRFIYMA
In short: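 In-house purified GST-SHP2 PTP domain (0.5 μg) was preincubated with test compound at various concentrations for 30 min at room temperature. Buffer: 25 mM Tris-HCl pH 7.4, 50 mM NaCl, 5 mM DTT, 2.5 mM EDTA. EGFR pTyr peptide (DADEpYLIPQQG) was added to 0.2 mM final, then 30°C for 30 min. Released phosphate was detected with Malachite Green, reading OD620 after 10 min.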

C[C@H]1COC2=C1C(=O)C(=O)c1c2ccc2c1CCCC2(C)C [Cryptotanshinone]
quenching of SHP2 fluorescence (SHP2 PTP domain): strong quenching of SHP2 fluorescence in a dose-dependent manner | cell growth of PTPN11E76K/+ MEFs [1]: decreased cell growth | sensitivity of PTPN11E76K/+ MEFs relative to WT [1]: more sensitive | total cell number of JMML cells [2]: greatly decreased | proliferation of control siRNA cells (Hela cells): decreased | sensitivity of SHP2-depleted cells (Hela cells; SHP2 siRNA): much less sensitive | colony-forming capabilities of mutant SHP2-expressing progenitors [3]: significantly reduced | apoptosis in U937 cells (U937 cells): robust induction of apoptosis | cell growth of WT MEFs [4]: decreased cell growth | tyrosine-phosphorylation of Gab2 and Gab2-SHP2 interaction [5]: markedly decreased | IL-3-induced activation of Erk, Akt, Jak2, and Stat5 (phosphorylation levels) ([5]; 3 hours pretreatment, IL-3 1.0 ng/mL): greatly suppressed | cell proliferation of U937 cells [6]: decreased cell proliferation in a dose-dependent manner | change of Vmax by inhibitor (GST-SHP2 PTP): decreased | type of inhibition (GST-SHP2 PTP): mixed-type inhibitor | cell proliferation of H661 cells [7]: decreased cell proliferation in a dose-dependent manner | reversibility of SHP2 inhibition (SHP2): irreversible inhibitor | cell cycle effect in H661 cells (H661 cells): G1-S arrest | colony formation of JMML myeloid blasts [8]: exquisitely sensitive

Cc1cccc2c3c(ccc12)C1=C(C(=O)C3=O)[C@@H](C)CO1 [Dihydrotanshinone]
selectivity between SHP2 and SHP1 (SHP1): no selectivity between SHP2 and SHP1 | SHP2 IC50, fold lower than that of Cryptotanshinone [9]: 5.71 fold

Cc1coc2c1C(=O)C(=O)c1c-2ccc2c(C)cccc12 [Tanshinone I]
selectivity between SHP2 and SHP1 (SHP1): no selectivity between SHP2 and SHP1 | SHP2 IC50, fold lower than that of Cryptotanshinone [9]: 8.75 fold

Cc1coc2c1C(=O)C(=O)c1c-2ccc2c1CCCC2(C)C [Tanshinone IIA]
selectivity between SHP2 and SHP1 (SHP1): no selectivity between SHP2 and SHP1 | SHP2 IC50, fold lower than that of Cryptotanshinone [9]: 8.69 fold
